Results collected from several papers.
Each line is one published result; the experiments were not run side by side.
Target: Tyrosine-protein kinase Lyn (LYN, Homo sapiens, UniProt P07948)

SMILES | test | conditions | quantity | result
Cc1ccc(C(=O)NCc2ccsc2)cc1C#Cc1cn(C(C)C)c2ncnc(N)c12 | enzyme activity, inhibitor | 1 µM | activity vs control | 0%
CCN(CC)CCNC(=O)c1c(C)[nH]c(/C=C2\C(=O)Nc3ccc(Cl)cc32)c1C | enzyme activity, inhibitor | 0.5 µM | remaining activity | 6.34%
Cn1c2c(c3ccc(Cl)c(Cl)c31)C(C#N)C(C)(C)NC2=O (centres unmarked) | thermal stability, DSF | 10 µM | ΔTm | 0.1 °C
O=C(NS(=O)(=O)c1ccc(NCC2CCOCC2)c([N+](=O)[O-])c1)c1ccc(N2CCN(Cc3ccc(C(F)(F)F)cc3-c3ccc(Cl)cc3)CC2)cc1Oc1cnc2[nH]ccc2c1 | cell-free assay, competition with immobilised ligand | 1 µM | remaining binding | 99%
O=C1c2ccccc2-c2n[nH]c3cccc1c23 | enzyme activity, inhibitor | 0.5 µM | activity vs control | 97%
CC(C)(O)[C@H]1CC[C@H](Nc2ccc3ncc(-c4cccc(C(F)(F)F)c4)n3n2)CC1 | enzyme activity, inhibitor | 1 µM | remaining activity | 41.9%
Cn1c2c(Cl)c(Cl)ccc2c2cc(N)[nH]c(=O)c21 | thermal stability, DSF | 10 µM | ΔTm | 0.3 °C
CCN(CC)CCNC(=O)c1c(C)[nH]c(/C=C2\C(=O)Nc3ccc(F)cc32)c1C | enzyme activity, inhibitor | 0.3 µM | inhibition | 42%
Cn1c2c(Cl)c(Cl)ccc2c2cn[nH]c(=O)c21 | thermal stability, DSF | 10 µM | ΔTm | -0.1 °C
COc1ccc(COc2ccc(Cc3cnc(N)nc3N)cc2OC)cc1 | cell-free assay | 0.5 µM | remaining signal | 99.9%
CC(C)(C)c1nc2c(s1)c1nc(N)ncc1c1ccc(NS(=O)(=O)c3c(F)cccc3F)c(F)c12 | enzyme activity, inhibitor, radiometric | 1 µM | remaining activity | 87%
O=C1Nc2ccc(Cl)cc2C1=Cc1cc(Cl)c(O)c(Cl)c1 | cell-free assay | 0.5 µM | remaining signal | 81.6%
Cc1c(NC(=O)c2cc(C(N)=O)nc3cc(F)ccc23)c(C(F)(F)F)nn1Cc1ccc(C#N)cc1 | cell-free assay, competition with immobilised ligand | 1 µM | remaining binding | 100%
CN(C)S(=O)(=O)c1ccc2c(c1)/C(=C/c1cc3c([nH]1)CCCC3)C(=O)N2 | cell-free assay | 0.5 µM | remaining signal | 16.2%
Cn1c2c(c3ccccc31)C(C#N)C(C)(C)NC2=O (centres unmarked) | thermal stability, DSF | 10 µM | ΔTm | 0 °C
COc1cc(Cl)c(C(=O)N[C@@H](CN[C@H]2CC[C@@H](N)CC2)Cc2ccc(C#N)cc2)cc1-c1ccc(CN[C@H](C)c2ccc(C)cc2)o1 | enzyme activity, inhibitor | 1 µM | remaining activity | 90%
CNCc1ccccc1-c1csc([C@H](C)Nc2nc(C)nc3cc(OC)c(OC)cc23)c1 | cell-free assay, competition with immobilised ligand | 1 µM | remaining binding | 100%
CCC1(CC)NC(=O)c2c(c3ccc(Cl)c(Cl)c3n2C)C1C#N (centres unmarked) | thermal stability, DSF | 10 µM | ΔTm | -0.3 °C

SMILES | test | conditions | quantity | result
CC(C)(O)c1cncc(-c2nc3ccc(F)cc3n2C2CC2)c1 | cell-free assay, competition with immobilised ligand | 1 µM | remaining binding | 100%
CNCc1ccc(-c2cc(-c3nc(-c4ccc(S(=O)(=O)C(C)C)cc4)cnc3N)on2)cc1 | enzyme activity, inhibitor | 2 µM | inhibition | 53%
Cc1sc(C(=O)NC2COC2)cc1-n1cc(NC(=O)Nc2c(F)cccc2Cl)cn1 | enzyme activity, inhibitor | 10 µM | remaining activity | 106%
CN(C)C(=O)Cn1cc(-c2nc(C3(c4ccc(-c5cnc(N)nc5)cc4)CC3)no2)cn1 | cell-free assay, competition with immobilised ligand | 1 µM | remaining binding | 79%
CNC(=O)c1cc(Oc2ccc(NC(=O)Nc3ccc(Cl)c(C(F)(F)F)c3)cc2)ccn1 | enzyme activity, inhibitor | 0.3 µM | inhibition | 10%
COc1cc2c(N3CCN(C(=O)Nc4ccc(OC(C)C)cc4)CC3)ncnc2cc1OCCCN1CCCCC1 | cell-free assay | 0.5 µM | remaining signal | 95.6%
CCN1CCC2(CC1)NC(=O)c1c(c3ccc(Cl)c(Cl)c3n1C)C2C#N (racemic) | thermal stability, DSF | 10 µM | ΔTm | 0 °C
O=C(Nc1cnn(-c2csc(C(=O)NC3COC3)c2)c1)Nc1c(F)cccc1Cl | enzyme activity, inhibitor | 5 µM | remaining activity | 95.3%
CN(C)c1ncnc(-c2ccc3nc(Nc4cc(CN5CCN(C(=O)CC(F)(F)F)CC5)ccn4)[nH]c3c2)c1Cl | cell-free assay, competition with immobilised ligand | 1 µM | remaining binding | 94%
CNc1cccc2cc(C(=O)Nc3ccc(C(=O)O)cc3)c(=O)[nH]c12 | enzyme activity, inhibitor | 10 µM | inhibition | -4.6%
N#CCCc1ccc2c(c1)-c1[nH]c3ccc([N+](=O)[O-])cc3c1CC(=O)N2 | cell-free assay | 0.5 µM | remaining signal | 23%
Cc1cc(NC(=O)c2cccc3cc(-c4cccc5[nH]nc(N)c45)ccc23)ccc1F | enzyme activity, inhibitor | 0.1 µM | activity vs control | 88%
N#CC1c2c([nH]c3c(Cl)c(Cl)ccc23)C(=O)NC12CCCCC2 (racemic) | thermal stability, DSF | 10 µM | ΔTm | 0.2 °C
CS(=O)(=O)c1cc(C2(NC(=O)c3cncc4c3cnn4-c3ccc(F)cc3)CC2)ccn1 | cell-free assay, competition with immobilised ligand | 1 µM | remaining binding | 100%
c1nc2c(Nc3ccc4c(c3)OCCO4)nc(Nc3ccc4c(c3)OCCO4)nc2[nH]1 | enzyme activity, inhibitor | 10 µM | activity vs control | 32%
C=CC(=O)Nc1cc(Nc2nccc(Nc3cc(Cl)c(F)cc3C(C)(C)O)n2)c(OC)cc1N1CC[C@@H](N(C)C)C1 | enzyme activity, inhibitor | 1 µM | inhibition | 44%
CCOC(=O)c1cc2cc(-c3cc(C(=O)NCc4ccc(C(=O)O)cc4)nn3C)ccc2[nH]1 | cell-free assay, competition with immobilised ligand | 0.1 µM | remaining binding | 100%
